From PubChem BioAssay
Unmarked numbers belong to inactive results. Inconclusive results are not listed. Active and inactive are the calls of the source.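 The calls were made as follows, unless noted: active = inhibition over a set limit, the all-compound mean plus 3 SD, in both replicate runs; inconclusive = over that limit in just one replicate run; inactive = at or under that limit in both runs.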

Tests used:
[1] = S. cerevisiae growth inhibition in permissive medium (OD615), pilot counter-assay for S. cerevisiae lifespan shortening project, permissive growth control (AID 705;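 active = growth inhibition above 25% in both replicates, a cutoff set 3 SD above the mean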); conditions: OD615, 24 h, at 10 µM, stronger effect = higher value
Outline: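 System – S. cerevisiae with engineered DeaD lifespan system · Buffer or medium – SC raffinose/galactose permissive medium · Schedule – cells pre-grown 4 h, then 24 h compound exposure, 30 °C humidified · Technique – culture turbidity as optical density at 615 nm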

[2] = S. cerevisiae growth inhibition in restrictive medium, OD615, pilot screen, restrictive growth control, yeast lifespan reduction project (AID 706;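 active = growth inhibition above a set limit, 3 SD over mean compound inhibition, in both replicates, cut at about 43% in these data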;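 also: modified DeaD lifespan yeast strain shifted to restrictive glucose medium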); conditions: OD615, 48 h, at 10 µM, stronger effect = higher value
Outline: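 Material: engineered S. cerevisiae DeaD strain / Medium: glucose-based CSMM-D restrictive medium / Compound: single dose of 10 µM compound final, 0.25% DMSO / Timing: 4 h pre-incubation, 48 h exposure at 30 °C / Technique: OD615 absorbance reading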

[3] = doxorubicin toxicity protection in MRP-1 cells – H69AR cells, CellTiter-Glo, duplicate, MRP-1 activator project, pilot screen (AID 807;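 active = viability increase at or above a cutoff of the median across tested compounds plus 3 SD, cut at about 8.5% in these data, passing the limit was not always enough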;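 also: compound pretreatment 18-22 h then 72 h combined with doxorubicin; 0% = doxorubicin alone and 100% = vehicle without doxorubicin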); conditions: H69AR viability with doxorubicin, CellTiter-Glo luminescence; at 10 µM; stronger effect = higher value
[4] = viability of HCT116 without oncogenic beta-catenin – human colon tumor cells, pilot screen (AID 823;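 active = cell viability at or below a set limit in both duplicate runs, the limit being the all-compound median minus 4 SD, cut at about 23% in these data, passing the limit was not always enough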;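 also: 0% = wells killed by 20 µM Hyamine and 100% = untreated DMSO cell wells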); conditions: HCT116 beta-catenin knockout viability, CellTiter-Glo, 60 h; at 10 µM; stronger effect = lower value
[5] = viability of PTEN-null HCT116 cells – cell-based, HCT116 clonal line, CellTiter-Glo, pilot screen (AID 824;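 active = viability at or below 27.92% in each of two runs, the all-compound median minus 4 SD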;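 also: 0% = 20 µM Hyamine control and 100% = vehicle cell control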); conditions: HCT116 PTEN-deleted viability, 60 h, at 10 µM, stronger effect = lower value
[6] = RAM pathway blockade in budding yeast – dse1pr::URA3 reporter, 5-FOA selection, pilot screen (AID 869);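 also: 0% = DMSO wells with no growth and 100% = 10 µM 1-NA-PP1 with full growth; RAM network block rescues cells from 5-FOA so hits raise OD615 growth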; conditions: S. cerevisiae dse1pr::URA3 5-FOA growth, OD615, 2 d; at 10 µM; stronger effect = higher value; strain carries analog-sensitive mutant Cbk1 kinase
[7] = RAM signaling pathway blockade in yeast – S. cerevisiae, Pdr1DBD-CYC8 efflux-inhibited sensitized strain, primary screen (AID 1298;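 active = RAM network inhibition above 8.4% in each of two replicates, 3 SD over the compound average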;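 also: 0% = DMSO untreated cells without growth and 100% = 10 µM 1-NA-PP1 full growth; higher means more yeast growth rescued from 5-FOA killing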); conditions: S. cerevisiae cbk1-as DSE1-URA3 strain, 5-FOA growth OD615, 2 d; at 50 µM; stronger effect = higher value

SMILES	growth inhibition [1] [%]	growth inhibition [2] [%]	viability increase [3] [%]	viability [4]	viability [5]	inhibition [6] [%]	RAM network inhibition [7] [%]
COc1ccc(Cc2nnc(NC(=O)c3c(-c4ccccc4)noc3C)s2)cc1	-14	-3.4	0.94	88.3%	85.2%	1.82	5.46
COC(=O)C1C(=O)c2c([nH]c(C(=O)OC3CCCCCC3)c2C)CC1C (stereo unspecified)	1.09	2.59	-2.6	102%	91.1%	1.3	3.01
Cc1ccc(Cl)cc1N1CCN(C(=O)C2CCC(=O)N2C(C)C)CC1 (stereo unspecified)	-2.15	-5.95	2.45	93.6%	85.8%	-0.505	5.7
O=c1c2c3c(sc2nc2n1CCCCC2)CCCCC3	-11.5	-20.9	0.17	91.3%	91.7%	1.92	6.27
CC1CC(C)CN(CCCNC(=O)Cc2c(C(=O)O)[nH]c3ccccc23)C1 (stereo unspecified)	-11.5	-13.5	-0.1	103%	99.6%	0.68	1.78
CCOC(=O)CC1C(=O)NCCN1Cc1cccc(OC)c1 (stereo unspecified)	-12.5	-6.96	0.71	100%	108%	0.17	1.79
CCOc1ccc(CCNc2cc(C)nc3ncnn23)cc1OCC	-1.77	4.5	-2.06	90.3%	94.1%	1.71	1.15
COc1cccc(C2CC(c3cccc(Br)c3)n3nc(N)nc3N2)c1 (stereo unspecified)	2.54	4.69	-0.49	96.7%	90.3%	0.475	5.95
O=C(O)CCCC(=O)Nc1c(F)c(F)c(F)c(F)c1F	-5.5	-6.27	-1.85	90.4%	94.4%	0.175	-0.87
CC(=O)C1=C(C)NC(SCC(=O)c2ccc(C)cc2)=C(C#N)C1c1ccco1 (stereo unspecified)	-5.27	32.5	-6.5	49.2%	52.7%	4.71	2.93
O=C(CCCCC(=O)N1CCN(c2ccccc2)CC1)N1CCN(c2ccccc2)CC1	-2.23	8.9	0.82	94.6%	86%	1.74	-0.46
Cc1cc2cc(CNC(=O)c3ccco3)ccc2n1C	-7.55	-15.6	-4.26	106%	94.4%	1.89	6.42
Cc1ccc(C(=O)Nc2ccccc2NC(=O)c2ccc(C)o2)o1	-1.73	8.06	-3.39	93.2%	91.6%	1.41	3.58
CCOC(=O)C1CCN(C(=O)CN(c2ccc(OC)cc2)S(=O)(=O)c2c(C)noc2C)CC1	-7.19	-5.5	-2.59	98.5%	96.7%	2.41	3.41
COc1ccc(S(=O)(=O)N2CCCN(S(=O)(=O)c3ccc(OC)cc3C)CC2)c(C)c1	-12.6	-4.12	-6.52	87.2%	84.7%	-0.105	3.22
CCC(C)C1C(C#N)=C(N)OC2=C1C(=O)CC(C)(C)C2 (stereo unspecified)	-10.1	-15.1	-3.48	103%	86.5%	1.31	6.21
CCCCOC(=O)Cc1c(O)c2ccccc2[nH]c1=O	10.9	12.5	-1.82	102%	93.2%	1.82	-0.98
N#CCc1nc2n(n1)Cc1ccccc1-2	-6.24	-25.7	0.02	105%	96.8%	3.54	2.06
Cc1cc(C)c(OCC(=O)Nc2cccc(NC(=O)c3ccco3)c2)c(Br)c1	-3.62	4.23	-3.03	56.1%	60.8%	0.45	3.46
CCOC(=O)CC1C(=O)NCCN1C(=O)c1cc2c(=O)n3cccc(C)c3nc2s1 (stereo unspecified)	-11	-11.3	-3.53	98%	98.8%	-0.035	-1.37
CCOC(=O)C(C(=O)Nc1ccccc1)C1CCCCC1 (stereo unspecified)	-7.22	1.79	-5.02	86.1%	86.7%	-0.18	3.67
CCCN1CCN(CCCNC(=O)Cn2cc3c(n2)CCCC3)CC1	-3.77	-2.67	-0.96	101%	91%	0.27	3.05
CSc1ccc(C2NC(=O)c3c(sc4c3CCN(C)C4)N2)cc1 (stereo unspecified)	-13.2	-0.305	-2.7	78.2%	92.5%	-0.285	4.99
CC1=C(C(=O)N2CCOCC2)C(c2cccs2)NC(=O)N1 (stereo unspecified)	1.45	-1.81	-0.8	99.8%	99.9%	1.26	3.01

SMILES	growth inhibition [1] [%]	growth inhibition [2] [%]	viability increase [3] [%]	viability [4]	viability [5]	inhibition [6] [%]	RAM network inhibition [7] [%]
COc1ccc(CNC(=O)c2ccc3c(c2)N(C)C(=O)CS3=O)cc1 (stereo unspecified)	-1	7.29	1.48	103%	97.3%	1.41	2.04
O=C(O)C1C2C=CC3(CN(C/C=C/c4ccccc4)C(=O)C13)O2 (stereo unspecified)	-17.1	-3.43	-2.86	94%	100%	1.28	3.71
Cc1ccnc(SCCn2c(N3CCC(C)CC3)nc3c2c(=O)[nH]c(=O)n3C)n1	-10.1	-6.83	-2.18	106%	100%	0.24	-1.36
CC(C)OCCCNC(=O)c1ccc2c(c1)ncn2C1CCCC1	-12.5	-6.74	-2.69	102%	97.5%	1.38	1.62
COc1ccc(Nc2oc(-c3ccccc3Cl)nc2C#N)cc1	9.48	0.98	-8	6.01% (active)	8.29% (active)	1.94	7.73
CCN(CC)CCCNC(=O)c1cc2c(=O)n(C)c3ccccc3c2n1C	-6.05	-3.57	-6.34	55.8%	58.4%	-0.125	2.21
CNC(=O)c1ccc2snnc2c1	-8.38	5.12	-1.54	107%	97.9%	0.52	-0.47
CC(=O)c1cccc(NC(=O)Nc2cc3sccc3n2C)c1	10.3	10.1	-3.17	98.2%	95.9%	0.69	5.08
N#CCC(=O)Nc1ccccc1C(=O)O	-4.9	0.025	-2.8	94.8%	97%	0.695	-0.92
O=C(NC(Cc1ccc2c(c1)OCO2)C(=O)N1CCCC1C(=O)O)c1ccccc1 (stereo unspecified)	-2.82	0.59	0.05	95.1%	98.1%	0.125	6.49
CC(=O)c1ccc(NC(=O)CSC(C)C)cc1	-0.135	-18.6	-0.64	102%	97.9%	1.36	0.37
Oc1cc(Cc2ccccc2)cnc1CN1CCCCC1	-10.9	2.06	-1	95.6%	98%	0.305	3.35
O=C(NC1CC1)c1ccc(CSCc2cccc(F)c2)o1	3.53	3.37	-2.78	82.3%	86.3%	1.08	4.29
Cc1onc(-c2ccccc2Cl)c1C(=O)Nc1nnc(C(C)C)s1	1.52	4.5	-1.44	93.4%	95.7%	-0.23	4.37
COc1ccc(-n2c(Cc3cccn3C)nnc2SCC(=O)Nc2ccccc2C)cc1	-11.6	11.1	-2.39	86%	81.7%	1.33	7.38
CCOc1ccc(S(=O)(=O)Nc2ccccc2C(=O)NCC2CCCO2)cc1 (stereo unspecified)	-13	-16.7	-0.84	94.1%	95.5%	1.91	5.77
CC(NC(=O)c1ccc(Cl)cc1)C(=O)N1CCCCC1 (stereo unspecified)	2.3	0.39	0.75	98%	96.9%	2.58	5.32
COc1ccc(N(CC(=O)Nc2cccc(SC)c2)S(C)(=O)=O)cc1Cl	-4.88	-9.05	-6.18	77.7%	80.6%	0.975	3.03
CCOc1ccc(C2N(c3ccc(F)cc3)C(=O)C3CCCN32)cc1 (stereo unspecified)	-6.9	-2.44	-0.91	94.3%	91.2%	2.38	4.43
Cc1cc(/C=N/n2cnnc2)c(C)n1-c1ccc(C(=O)O)cc1	5.52	-2.69	1.76	102%	99%	0.98	2.56
OCc1cn(-c2ccccc2)nc1-c1ccc(-c2nn(-c3ccccc3)cc2CO)cc1	3.83	-4.29	-4.72	102%	95.1%	1.8	5.84
COc1ccc(C)cc1NC(=O)C1CCCN(S(=O)(=O)c2c(C)noc2/C=C/N(C)C)C1 (stereo unspecified)	-4.98	3.38	-0.74	102%	100%	-0.18	4.58
CCc1nnc(NC(=O)CSc2nnc(Cc3cccn3C)n2CCOC)s1	-4.61	32.5	-0.66	96.8%	98.3%	0.98	2.84
Cc1ccc(C)c(NC(=O)CS(=O)(=O)c2cn(C)c3ccccc23)c1	-7.22	2.97	-0.69	103%	98.2%	0.025	1.3
